Holding throughout (format): functional, cell-based, Oocyte
The target in experiment [1] is Glutamate receptor ionotropic, NMDA 2A (Rattus norvegicus, UniProt P35439+Q00959). Nature of the experiment: Antagonist activity at rat glutamate N1/2A receptor expressed in Xenopus oocytes at membrane potential -60 mV by two-electrode voltage-clamp electrophysiology assay. The method, boiled down:
(§1)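 Two-electrode voltage clamp at −60 mV on oocytes expressing the iGlu receptor subtype. Cells first received a maximally effective agonist concentration, then increasing toxin concentrations co-applied with agonist. IC50 values are means from 6 to 12 experiments, reported with 95% confidence intervals.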
For orientation: In two-electrode clamp one electrode senses voltage and the other passes current.

In the next experiment the target is Glutamate receptor 1 (Rattus norvegicus, UniProt P19490). The experiment is described as follows: Antagonist activity at rat GluA1 receptor expressed in Xenopus oocytes at membrane potential -60 mV by two-electrode voltage-clamp electrophysiology assay. In a few lines:
as §1

For experiment [2], the target named is T1, Glutamate receptor ionotropic, kainate 1 (Rattus norvegicus, UniProt P22756). The experiment is described as follows: Antagonist activity at rat GluK1 receptor expressed in Xenopus oocytes at membrane potential -60 mV by two-electrode voltage-clamp electrophysiology assay. In a few lines: as §1
T1 sequence (P22756 whole entry): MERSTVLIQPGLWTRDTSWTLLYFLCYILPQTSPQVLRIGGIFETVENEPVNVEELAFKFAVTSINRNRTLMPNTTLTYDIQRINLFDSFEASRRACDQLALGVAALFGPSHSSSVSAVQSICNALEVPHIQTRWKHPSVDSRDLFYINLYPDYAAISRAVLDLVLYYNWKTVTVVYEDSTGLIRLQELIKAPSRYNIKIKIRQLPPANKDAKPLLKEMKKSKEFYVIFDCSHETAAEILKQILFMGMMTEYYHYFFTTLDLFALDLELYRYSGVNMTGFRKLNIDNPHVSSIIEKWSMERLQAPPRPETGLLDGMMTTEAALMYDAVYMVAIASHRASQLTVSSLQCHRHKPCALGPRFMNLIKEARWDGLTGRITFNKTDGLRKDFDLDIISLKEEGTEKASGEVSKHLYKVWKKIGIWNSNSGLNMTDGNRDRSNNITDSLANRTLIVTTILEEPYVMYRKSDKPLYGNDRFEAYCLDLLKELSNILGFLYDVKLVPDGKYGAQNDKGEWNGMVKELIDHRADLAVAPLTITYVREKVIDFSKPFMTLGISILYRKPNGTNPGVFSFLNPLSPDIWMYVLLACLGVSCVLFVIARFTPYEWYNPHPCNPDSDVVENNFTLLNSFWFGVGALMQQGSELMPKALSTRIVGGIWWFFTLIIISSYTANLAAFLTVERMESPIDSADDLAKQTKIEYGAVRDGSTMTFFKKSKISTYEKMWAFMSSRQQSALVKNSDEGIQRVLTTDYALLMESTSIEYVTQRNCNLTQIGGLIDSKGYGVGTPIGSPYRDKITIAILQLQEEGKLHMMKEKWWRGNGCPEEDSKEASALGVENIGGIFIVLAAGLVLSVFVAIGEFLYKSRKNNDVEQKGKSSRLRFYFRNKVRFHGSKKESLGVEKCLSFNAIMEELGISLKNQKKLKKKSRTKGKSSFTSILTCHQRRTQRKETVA
Experiment [3] deals with T1, Glutamate receptor ionotropic, kainate 1. The experiment is described as follows: Antagonist activity at rat GluK1 receptor expressed in Xenopus oocytes by two-electrode voltage-clamp at membrane potential -60 to -80 mV electrophysiology assay. The method, boiled down:
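GluK1-expressing oocytes were clamped by two-electrode voltage clamp and given a maximally effective agonist concentration, then increasing toxin concentrations plus agonist. IC50 was determined at −60 mV and at −80 mV to assess voltage dependence of block. Values at −60 mV are means of 6 to 12 experiments.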

The text below walks through data of ChEMBL document CHEMBL2176954, “General synthesis of β-alanine-containing spider polyamine toxins and discovery of nephila polyamine toxins 1 and 8 as highly potent inhibitors of ionotropic glutamate receptors” (J Med Chem, 2012).

The structures appear in SMILES notation.

Sequence of Glutamate receptor 1 (P19490 whole entry): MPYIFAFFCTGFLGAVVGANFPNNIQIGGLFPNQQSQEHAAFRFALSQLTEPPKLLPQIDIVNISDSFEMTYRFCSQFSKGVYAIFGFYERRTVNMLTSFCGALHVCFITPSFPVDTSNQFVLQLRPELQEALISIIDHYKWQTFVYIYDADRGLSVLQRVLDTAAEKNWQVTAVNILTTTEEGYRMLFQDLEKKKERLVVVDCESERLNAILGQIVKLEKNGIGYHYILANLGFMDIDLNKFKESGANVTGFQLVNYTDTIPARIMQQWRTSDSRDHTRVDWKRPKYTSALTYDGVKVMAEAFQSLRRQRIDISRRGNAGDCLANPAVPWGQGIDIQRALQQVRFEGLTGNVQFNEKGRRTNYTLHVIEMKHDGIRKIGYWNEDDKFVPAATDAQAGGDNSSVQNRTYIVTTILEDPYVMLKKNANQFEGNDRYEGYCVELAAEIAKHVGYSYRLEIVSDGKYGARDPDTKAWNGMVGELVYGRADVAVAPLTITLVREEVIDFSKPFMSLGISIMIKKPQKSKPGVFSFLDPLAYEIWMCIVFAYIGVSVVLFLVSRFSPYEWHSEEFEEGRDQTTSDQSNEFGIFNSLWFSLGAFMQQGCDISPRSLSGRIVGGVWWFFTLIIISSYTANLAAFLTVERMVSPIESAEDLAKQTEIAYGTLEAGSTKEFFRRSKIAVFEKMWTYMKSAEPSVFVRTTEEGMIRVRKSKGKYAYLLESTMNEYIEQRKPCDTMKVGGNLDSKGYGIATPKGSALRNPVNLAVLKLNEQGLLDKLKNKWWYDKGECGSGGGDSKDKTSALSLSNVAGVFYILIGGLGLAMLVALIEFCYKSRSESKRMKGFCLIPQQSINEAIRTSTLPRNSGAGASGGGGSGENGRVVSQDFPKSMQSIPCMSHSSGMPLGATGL
Sequence of Glutamate receptor ionotropic, NMDA 2A (Q00959 whole entry, one chain of several): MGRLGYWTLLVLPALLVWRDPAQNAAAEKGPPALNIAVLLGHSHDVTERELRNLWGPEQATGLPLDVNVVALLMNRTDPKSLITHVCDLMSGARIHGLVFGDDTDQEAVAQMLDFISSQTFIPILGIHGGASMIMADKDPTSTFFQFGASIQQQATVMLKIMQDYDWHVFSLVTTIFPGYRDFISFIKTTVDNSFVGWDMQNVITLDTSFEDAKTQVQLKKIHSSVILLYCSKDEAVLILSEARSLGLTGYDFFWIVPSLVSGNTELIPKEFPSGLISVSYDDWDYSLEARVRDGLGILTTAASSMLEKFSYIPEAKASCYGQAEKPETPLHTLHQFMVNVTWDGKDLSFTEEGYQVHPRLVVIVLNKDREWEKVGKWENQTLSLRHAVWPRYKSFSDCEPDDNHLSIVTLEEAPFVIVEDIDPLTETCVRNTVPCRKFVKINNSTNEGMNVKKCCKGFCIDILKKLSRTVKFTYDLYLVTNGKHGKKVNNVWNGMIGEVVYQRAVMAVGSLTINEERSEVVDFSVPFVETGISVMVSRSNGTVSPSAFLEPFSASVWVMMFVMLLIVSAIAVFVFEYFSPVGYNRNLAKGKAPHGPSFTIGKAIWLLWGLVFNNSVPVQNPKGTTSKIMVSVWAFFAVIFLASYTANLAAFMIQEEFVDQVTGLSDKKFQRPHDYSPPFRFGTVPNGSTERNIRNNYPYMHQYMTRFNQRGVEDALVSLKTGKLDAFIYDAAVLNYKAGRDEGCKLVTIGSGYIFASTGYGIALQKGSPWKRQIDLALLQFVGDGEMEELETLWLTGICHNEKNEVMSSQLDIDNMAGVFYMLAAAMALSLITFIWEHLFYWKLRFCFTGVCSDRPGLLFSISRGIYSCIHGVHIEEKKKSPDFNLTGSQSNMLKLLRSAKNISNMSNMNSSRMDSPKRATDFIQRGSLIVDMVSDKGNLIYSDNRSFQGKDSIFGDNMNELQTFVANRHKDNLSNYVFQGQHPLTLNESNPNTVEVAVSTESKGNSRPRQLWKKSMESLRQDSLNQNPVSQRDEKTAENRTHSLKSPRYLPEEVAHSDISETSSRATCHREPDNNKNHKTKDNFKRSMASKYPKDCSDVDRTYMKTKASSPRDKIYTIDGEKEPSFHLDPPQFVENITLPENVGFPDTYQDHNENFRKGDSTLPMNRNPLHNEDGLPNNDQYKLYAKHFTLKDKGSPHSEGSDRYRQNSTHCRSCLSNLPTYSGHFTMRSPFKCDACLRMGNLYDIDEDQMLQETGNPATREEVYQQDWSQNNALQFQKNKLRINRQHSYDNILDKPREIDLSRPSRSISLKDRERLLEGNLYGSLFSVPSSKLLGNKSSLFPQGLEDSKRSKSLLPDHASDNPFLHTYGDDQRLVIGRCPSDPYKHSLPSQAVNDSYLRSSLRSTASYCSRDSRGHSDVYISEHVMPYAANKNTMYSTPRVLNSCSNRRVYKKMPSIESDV

As usually defined, the IC50 is the concentration needed to halve the response being measured. High values mean lower potency, low ones higher potency. As for `N=C(N)NCCC[C@H](N)C(=O)NCCCNCCCNCCCCCNC(=O)[C@H](CC(N)=O)NC(=O)Cc1ccc(O)cc1O`, the IC50 in experiment [1] is 0.177 µM; against Glutamate receptor 1, 0.135 µM.

In the case of `C[C@H](NC(=O)CNC(=O)[C@@H](N)CCCNC(=N)N)C(=O)NCCCCNCCC(=O)NCCCCCNC(=O)[C@H](CC(N)=O)NC(=O)Cc1ccc(O)cc1O`, the IC50 in experiment [1] was more than 10 µM; against Glutamate receptor 1, 1.08 µM; in experiment [2] it was 2.58 µM.

As for `NCCCNCCCCNCCC(=O)NCCCCCNC(=O)[C@H](CC(N)=O)NC(=O)Cc1c[nH]c2ccccc12`, the IC50 in experiment [3] was 0.00028 µM; in experiment [1], 0.15 µM; at Glutamate receptor 1 it was 0.027 µM; in experiment [2], 0.00082 µM.

As for `NCCCNCCCCNCCC(=O)NCCCCCNC(=O)[C@H](CC(N)=O)NC(=O)Cc1c[nH]c2cccc(O)c12`, the IC50 amounted to 0.00019 µM in experiment [3], 1.39 µM in experiment [1], 0.051 µM at Glutamate receptor 1 and 0.00033 µM in experiment [2].

As for `NCCCNCCCCNCCC(=O)NCCCCCNC(=O)[C@H](CC(N)=O)NC(=O)Cc1ccc(O)cc1O` [JORO SPIDER TOXIN 3], the half-inhibitory concentration (IC50) in experiment [1] worked out at 1.71 µM; on Glutamate receptor 1, 0.065 µM; in experiment [2] it was 0.019 µM.

With `N=C(N)NCCC[C@H](N)C(=O)NCCCCNCCC(=O)NCCCCCNC(=O)[C@H](CC(N)=O)NC(=O)Cc1ccc(O)cc1O` [NEPHILA SPIDER TOXIN 3], the IC50 in experiment [1] stood at 5.41 µM; at Glutamate receptor 1, 0.137 µM; in experiment [2], 0.164 µM.
